Data published in PubChem BioAssay.
Results filed as inconclusive are left out.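 Rule for the calls, unless noted: active = inhibition over a set limit, the all-compound mean plus 3 SD, in both replicate runs; inconclusive = over that limit in just one replicate run; inactive = at or under that limit in both runs.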

Legend:
[1] = S. cerevisiae growth inhibition in permissive medium (OD615), pilot counter-assay for S. cerevisiae lifespan shortening project, permissive growth control (AID 705;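 active = growth inhibition above 25% in both replicates, a cutoff set 3 SD above the mean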); conditions: OD615, 24 h, at 10 µM, active compounds read high
In short: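 assay system = Saccharomyces cerevisiae strain carrying genetically modified DeaD replicative-lifespan system | technique = absorbance (optical density) at 615 nm | buffer or medium = permissive raffinose/galactose medium | timing = cells pre-grown 4 h, then 24 h compound exposure, 30 °C humidified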

[2] = S. cerevisiae growth inhibition in restrictive medium, OD615, pilot screen, restrictive growth control, yeast lifespan reduction project (AID 706;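 active = growth inhibition above a set limit, 3 SD over mean compound inhibition, in both replicates, cut at about 43% in these data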;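 note: modified DeaD lifespan yeast strain shifted to restrictive glucose medium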); conditions: OD615, 48 h, at 10 µM, active compounds read high
In short: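 System: modified S. cerevisiae. Buffer or medium: CSMM-D glucose medium. Incubation: 4 h pre-growth plus 48 h compound exposure, 30 °C. Detection: absorbance (optical density) measured at 615 nm.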

[3] = doxorubicin toxicity protection in MRP-1 cells – H69AR cells, CellTiter-Glo, duplicate, MRP-1 activator project, pilot screen (AID 807;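 active = viability increase at or above a cutoff of the median across tested compounds plus 3 SD, cut at about 8.5% in these data, passing the limit was not always enough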;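 note: compound pretreatment 18-22 h then 72 h combined with doxorubicin; 0% = doxorubicin alone and 100% = vehicle without doxorubicin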); conditions: H69AR viability with doxorubicin, CellTiter-Glo luminescence; at 10 µM; active compounds read high
[4] = viability of HCT116 without oncogenic beta-catenin – human colon tumor cells, pilot screen (AID 823;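 active = cell viability at or below a set limit in both duplicate runs, the limit being the all-compound median minus 4 SD, cut at about 23% in these data, passing the limit was not always enough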;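 note: 0% = wells killed by 20 µM Hyamine and 100% = untreated DMSO cell wells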); conditions: HCT116 beta-catenin knockout viability, CellTiter-Glo, 60 h; at 10 µM; active compounds read low
[5] = viability of PTEN-null HCT116 cells – cell-based, HCT116 clonal line, CellTiter-Glo, pilot screen (AID 824;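 active = viability at or below 27.92% in each of two runs, the all-compound median minus 4 SD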;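 note: 0% = 20 µM Hyamine control and 100% = vehicle cell control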); conditions: HCT116 PTEN-deleted viability, 60 h, at 10 µM, active compounds read low
[6] = RAM pathway blockade in budding yeast – dse1pr::URA3 reporter, 5-FOA selection, pilot screen (AID 869);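 note: 0% = DMSO wells with no growth and 100% = 10 µM 1-NA-PP1 with full growth; RAM network block rescues cells from 5-FOA so hits raise OD615 growth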; conditions: S. cerevisiae dse1pr::URA3 5-FOA growth, OD615, 2 d; at 10 µM; active compounds read high; strain carries analog-sensitive mutant Cbk1 kinase
[7] = RAM signaling pathway blockade in yeast – S. cerevisiae, Pdr1DBD-CYC8 efflux-inhibited sensitized strain, primary screen (AID 1298;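 active = RAM network inhibition above 8.4% in each of two replicates, 3 SD over the compound average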;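 note: 0% = DMSO untreated cells without growth and 100% = 10 µM 1-NA-PP1 full growth; higher means more yeast growth rescued from 5-FOA killing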); conditions: S. cerevisiae cbk1-as DSE1-URA3 strain, 5-FOA growth OD615, 2 d; at 50 µM; active compounds read high

O=C1c2oc3ccccc3c(=O)c2C(c2cccc(O)c2)N1c1ccccn1 (configuration not stated)
inactive: growth inhibition [1] -7.62% | growth inhibition [2] -6.25% | viability increase [3] -0.37% | viability [4] 82.2% | viability [5] 79.6% | inhibition [6] 1.85% | RAM network inhibition [7] -0.1%

O=C(NCc1ccccc1)c1ccc2c(c1)OCCO2
inactive: growth inhibition [1] 3.26% | growth inhibition [2] 5.53% | viability increase [3] -1.83% | viability [4] 101% | viability [5] 101% | inhibition [6] 1.48% | RAM network inhibition [7] 0.51%

COc1ccc(C2/C(=C(/O)c3ccc(F)cc3)C(=O)C(=O)N2CCCN(C)C)cc1 (configuration not stated)
inactive: growth inhibition [1] -5.9% | growth inhibition [2] -4.55% | viability increase [3] -2.11% | viability [4] 104% | viability [5] 98.1% | inhibition [6] 0.345% | RAM network inhibition [7] 2.49%

Cc1cccc(NC(=O)C2CCCN(S(=O)(=O)c3cccc4cccnc34)C2)c1 (configuration not stated)
inactive: growth inhibition [1] -13.1% | growth inhibition [2] -9.72% | viability increase [3] -1.92% | viability [4] 87.2% | viability [5] 74.6% | inhibition [6] 2.15% | RAM network inhibition [7] 3.91%

CCCCC(=O)Nc1nc2c(OC)ccc(OC)c2s1
inactive: growth inhibition [1] -5.01% | growth inhibition [2] 1.46% | viability increase [3] -2.98% | viability [4] 97.5% | viability [5] 98.3% | inhibition [6] 0.87% | RAM network inhibition [7] 3.86%

CC1=CS/C(=C(/C#N)C(=O)NCc2ccco2)N1c1ccccc1
inactive: growth inhibition [1] -0.435% | growth inhibition [2] -4.64% | viability increase [3] -2.99% | viability [4] 117% | viability [5] 97.6% | inhibition [6] 2.08% | RAM network inhibition [7] 1.49%

Cc1nn(Cc2nc(-c3cccs3)no2)c(C)c1Br
inactive: growth inhibition [1] 0.735% | growth inhibition [2] 12% | viability increase [3] -1.13% | viability [4] 103% | viability [5] 101% | inhibition [6] 1.93% | RAM network inhibition [7] 3.61%

COc1ccc(NC(=O)C2CCCN(S(=O)(=O)c3cccnc3)C2)c(OC)c1 (configuration not stated)
inactive: growth inhibition [1] -9.3% | growth inhibition [2] -2.6% | viability increase [3] 1.08% | viability [4] 104% | viability [5] 97.1% | inhibition [6] 1.57% | RAM network inhibition [7] -0.22%

CCCCOC(=O)Nc1nc(CC(=O)OCC)cs1
inactive: growth inhibition [1] -1.73% | growth inhibition [2] -4.89% | viability increase [3] 1.05% | viability [4] 92.2% | viability [5] 95.7% | inhibition [6] -0.45% | RAM network inhibition [7] 1.89%

CSc1ccccc1NC(=O)c1onc(C)c1Cl
inactive: growth inhibition [1] -5.06% | growth inhibition [2] 10.3% | viability increase [3] -1.83% | viability [4] 95.6% | viability [5] 93.2% | inhibition [6] 1.33% | RAM network inhibition [7] 1.54%

Cc1cc(Nc2ccc(C)c(C)c2)n2nc(C)nc2n1
inactive: growth inhibition [1] 6.21% | growth inhibition [2] 10.1% | viability increase [3] -4.63% | viability [4] 105% | viability [5] 96.9% | inhibition [6] 0.77% | RAM network inhibition [7] 3.69%

Cc1cc(/C=N/n2cnnc2)c(C)n1-c1cc(Cl)ccc1Cl
inactive: growth inhibition [1] 3.15% | growth inhibition [2] 18.3% | viability increase [3] -3.01% | viability [4] 51.9% | viability [5] 69.7% | inhibition [6] 1.85% | RAM network inhibition [7] 1.38%

CCn1c(SCc2nc(-c3ccccc3)no2)nc2ccccc21
inactive: growth inhibition [1] -12% | growth inhibition [2] 8.5% | viability increase [3] 1.73% | viability [4] 93.1% | viability [5] 92.3% | inhibition [6] 0.38% | RAM network inhibition [7] 1.2%

COc1ccc2ccccc2c1C1CC(=O)N2CN(Cc3ccco3)CSC2=C1C#N (configuration not stated)
inactive: growth inhibition [1] 1.42% | growth inhibition [2] 16.4% | viability increase [3] -5.39% | viability [4] 82.5% | viability [5] 80.9% | inhibition [6] 3.5% | RAM network inhibition [7] 3.82%

Cc1csc(=N)n1-c1ccc(Cl)cc1
inactive: growth inhibition [1] -6.4% | growth inhibition [2] -7.49% | viability increase [3] 0.86% | viability [4] 82.5% | viability [5] 80.7% | inhibition [6] 1.35% | RAM network inhibition [7] 9.58%

CCOc1ccccc1N1CCN(S(=O)(=O)CC)CC1
inactive: growth inhibition [1] -0.885% | growth inhibition [2] 4.05% | viability increase [3] -1.83% | viability [4] 94.9% | viability [5] 97.6% | inhibition [6] 0.455% | RAM network inhibition [7] 6.05%

N/C(CC(=O)Nc1cccc(C(F)(F)F)c1)=N/O
inactive: growth inhibition [1] -0.19% | growth inhibition [2] 2.58% | viability increase [3] -1.91% | viability [4] 96.5% | viability [5] 101% | inhibition [6] 1.16% | RAM network inhibition [7] 4.4%

CCCN1CCN(CCCNC(=O)c2cc3c(=O)n(C)c4ccccc4c3n2C)CC1
inactive: growth inhibition [1] -5.02% | growth inhibition [2] 0.66% | viability increase [3] -7.07% | viability [4] 64.1% | viability [5] 65.3% | inhibition [6] 0.68% | RAM network inhibition [7] 1.89%

O=C(C1CCCN(S(=O)(=O)c2cccc3cccnc23)C1)N1CCN(c2ccc(F)cc2)CC1 (configuration not stated)
inactive: growth inhibition [1] 2.49% | growth inhibition [2] 2.17% | viability increase [3] -0.16% | viability [4] 47.9% | viability [5] 61.8% | inhibition [6] -0.585% | RAM network inhibition [7] 2.25%

CC(C)OCCCNC(=O)c1cc2c(=O)n(C)c3ccccc3c2n1C
inactive: growth inhibition [1] 0.55% | growth inhibition [2] -0.705% | viability increase [3] -2.09% | viability [4] 103% | viability [5] 97% | inhibition [6] 0.185% | RAM network inhibition [7] 3.23%

CCOc1ccc(C2C(C#N)=C(N)SC(N)=C2C#N)cc1OCC
inactive: growth inhibition [1] 12.6% | growth inhibition [2] -4.33% | viability increase [3] -0.77% | viability [4] 103% | viability [5] 91.5% | inhibition [6] 0.96% | RAM network inhibition [7] 7.43%

O=C(Cn1cc2c(n1)CCCC2)NC1CCCCCC1
inactive: growth inhibition [1] 4.4% | growth inhibition [2] 2.47% | viability increase [3] -1.14% | viability [4] 99.2% | viability [5] 93.6% | inhibition [6] 0.485% | RAM network inhibition [7] 2.95%

COc1ccc(C2C(C(=O)Nc3cc(C)on3)c3ccccc3C(=O)N2C)cc1 (configuration not stated)
inactive: growth inhibition [1] 2.9% | growth inhibition [2] -2.79% | viability increase [3] -1.73% | viability [4] 101% | viability [5] 101% | inhibition [6] 1.46% | RAM network inhibition [7] 0.37%

Cc1ccnc(SCCn2c(N3CCN(c4ccccc4)CC3)nc3c2c(=O)[nH]c(=O)n3C)n1
inactive: growth inhibition [1] -8.81% | growth inhibition [2] 5.83% | viability increase [3] -3.59% | viability [4] 89.4% | viability [5] 76.8% | inhibition [6] 2.09% | RAM network inhibition [7] 4.01%

CC(C)Oc1cc(O)c2c(=O)c(-c3ccc(O)cc3)coc2c1
inactive: growth inhibition [1] -14.2% | growth inhibition [2] -15.1% | viability increase [3] -6.33% | viability [4] 79.8% | viability [5] 64.5% | inhibition [6] 0.605% | RAM network inhibition [7] -3.3%

Cc1ccc2c(c1)c1cccc3c1n2CCN3CCC(N)=O
inactive: growth inhibition [1] 4.29% | growth inhibition [2] 6.53% | viability increase [3] 1.41% | viability [4] 87.4% | viability [5] 87.2% | inhibition [6] 3.32% | RAM network inhibition [7] 9.34%

CC(c1cccnc1)N(C(=O)Nc1ccccc1)C1CCCCC1 (configuration not stated)
inactive: growth inhibition [1] -1.48% | growth inhibition [2] -10.8% | viability increase [3] -2.35% | viability [4] 92.1% | viability [5] 91.6% | inhibition [6] 1.96% | RAM network inhibition [7] 5.08%

Cc1occc1C(=O)NC1CCCCCC1
inactive: growth inhibition [1] -17.9% | growth inhibition [2] -9.95% | viability increase [3] -0.64% | viability [4] 95.5% | viability [5] 96.6% | inhibition [6] -0.355% | RAM network inhibition [7] -0.22%

CCCc1ccc(Oc2cn[nH]c2-c2ccc(O)cc2O)cc1
inactive: growth inhibition [1] -16.3% | growth inhibition [2] -10.3% | viability increase [3] -3.5% | viability [4] 82.4% | viability [5] 78.7% | inhibition [6] 0.7% | RAM network inhibition [7] 2.88%

CC(C)(C)n1nc2c(c1NC(=O)c1ccccc1F)CS(=O)C2 (configuration not stated)
inactive: growth inhibition [1] 1.35% | growth inhibition [2] 0.655% | viability increase [3] 0.62% | viability [4] 101% | viability [5] 101% | inhibition [6] 1.66% | RAM network inhibition [7] 1.67%

CC(C)CC(=O)Nc1ccc2oc(-c3cccnc3)nc2c1
inactive: growth inhibition [1] 2.48% | growth inhibition [2] 2.53% | viability increase [3] -1.73% | viability [4] 100% | viability [5] 94% | inhibition [6] 1.53% | RAM network inhibition [7] -0.72%

Cc1onc(-c2ccccc2Cl)c1C(=O)Nc1nnc(-c2ccc(F)cc2)s1
inactive: growth inhibition [1] -16.7% | growth inhibition [2] -1.93% | viability increase [3] 2.9% | viability [4] 98.5% | viability [5] 90.5% | inhibition [6] 2.51% | RAM network inhibition [7] 5.79%

CCOC(=O)NC(Nc1ncccn1)(C(F)(F)F)C(F)(F)F
inactive: growth inhibition [1] 0.98% | growth inhibition [2] -5.49% | viability increase [3] -3.34% | viability [4] 94.4% | viability [5] 97.5% | inhibition [6] 1.17% | RAM network inhibition [7] 0.47%

CCOc1ccc(N2C(=O)CC(Sc3nc(C)cc(C)n3)C2=O)cc1 (configuration not stated)
inactive: growth inhibition [1] -3.95% | growth inhibition [2] 1.55% | viability increase [3] -1.4% | viability [4] 108% | viability [5] 98.9% | inhibition [6] 0.24% | RAM network inhibition [7] 3.27%

O=C(NCc1ccco1)c1ccc(S(=O)(=O)c2cccc(S(=O)(=O)N3CCOCC3)c2)cc1
inactive: growth inhibition [1] 19% | growth inhibition [2] 2.85% | viability increase [3] -4.28% | viability [4] 92.4% | viability [5] 87.1% | inhibition [6] 1.19% | RAM network inhibition [7] 3.8%

COc1ccc(C2CC(c3ccc(Cl)cc3Cl)Nc3nc(N)nn32)cc1OC (configuration not stated)
inactive: growth inhibition [1] 0.16% | growth inhibition [2] 22.6% | viability increase [3] 6.01% | viability [4] 88.2% | viability [5] 85.7% | inhibition [6] 0.4% | RAM network inhibition [7] 1.22%
